Laboratory results as given in ChEMBL document CHEMBL1926577, “Novel 1,3,4-heterodiazole analogues: synthesis and in-vitro antitumor activity” (2012).

Key:
Type in all cases: functional
SK-MEL-28 = test: Growth inhibition of human SK-MEL-28 cells at 10 uM after 48 hrs by coulter counter method; settings: SK-MEL-28, 48 h, read-out: GI
How it was run: (§1)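 NCI 60-cell-line panel, single dose. Compound dissolved first in DMSO, then diluted in phosphate-buffered saline so that every final dilution held under 1% DMSO. Duplicate wells received cells at 6 × 10⁴ cells/ml. Controls held PBS/DMSO at the same dilution. Plates were incubated 48 h at 37 °C under 5% CO₂. Cells were then diluted 10-fold in saline and counted on a Coulter counter, with counts corrected for the dilution. Results are given as percent growth inhibition.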

HL-60(TB) = test: Growth inhibition of human HL-60(TB) cells at 10 uM after 48 hrs by coulter counter method; settings: HL-60, 48 h, read-out: GI
How it was run: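 Single-dose screen on the NCI 60-line panel (leukemia subpanel). Compound is dissolved in DMSO and diluted in PBS, with final DMSO below 1%. Duplicate wells hold 6 × 10⁴ cells/ml at 37 °C, 5% CO₂, for 48 h. Cells are counted by Coulter counter after 10-fold saline dilution. Read-out is percent growth versus PBS/DMSO controls, expressed as % growth inhibition.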

CCRF-CEM = test: Growth inhibition of human CCRF-CEM cells at 10 uM after 48 hrs by coulter counter method; settings: read-out: GI; how it was run: as §1
SNB-19 = test: Growth inhibition of human SNB19 cells at 10 uM after 48 hrs by coulter counter method; settings: SNB-19, 48 h, read-out: GI; how it was run: as §1
NCI-H23 = test: Growth inhibition of human NCI-H23 cells at 10 uM after 48 hrs by coulter counter method; settings: NCI-H23, 48 h, read-out: GI; how it was run: as §1
SF-295 = test: Growth inhibition of human SF295 cells at 10 uM after 48 hrs by coulter counter method; settings: SF-295, 48 h, read-out: GI; how it was run: as §1
A498 = test: Growth inhibition of human A498 cells at 10 uM after 48 hrs by coulter counter method; settings: A498, 48 h, read-out: GI; how it was run: as §1
U-251 = test: Growth inhibition of human U251 cells at 10 uM after 48 hrs by coulter counter method; settings: U-251, 48 h, read-out: GI; how it was run: as §1
SN12C = test: Growth inhibition of human SN12C cells at 10 uM after 48 hrs by coulter counter method; settings: read-out: GI; how it was run: as §1
Malme-3M = test: Growth inhibition of human MALME-3M cells at 10 uM after 48 hrs by coulter counter method; settings: read-out: GI; how it was run: as §1
NCI-H322M = test: Growth inhibition of human NCI-H322M cells at 10 uM after 48 hrs by coulter counter method; settings: read-out: GI; how it was run: as §1
PC-3 = test: Growth inhibition of human PC3 cells at 10 uM after 48 hrs by coulter counter method; settings: PC-3, 48 h, read-out: GI; how it was run: as §1
ACHN = test: Growth inhibition of human ACHN cells at 10 uM after 48 hrs by coulter counter method; settings: read-out: GI; how it was run: as §1
NCI-H522 = test: Growth inhibition of human NCI-H522 cells at 10 uM after 48 hrs by coulter counter method; settings: NCI-H522, 48 h, read-out: GI; how it was run: as §1
SF-268 = test: Growth inhibition of human SF268 cells at 10 uM after 48 hrs by coulter counter method; settings: SF-268, 48 h, read-out: GI; how it was run: as §1
SK-MEL-2 = test: Growth inhibition of human SK-MEL-2 cells at 10 uM after 48 hrs by coulter counter method; settings: SK-MEL-2, 48 h, read-out: GI; how it was run: as §1
UACC-257 = test: Growth inhibition of human UACC257 cells at 10 uM after 48 hrs by coulter counter method; settings: UACC-257, 48 h, read-out: GI; how it was run: as §1
K562 = test: Growth inhibition of human K562 cells at 10 uM after 48 hrs by coulter counter method; settings: K562, 48 h, read-out: GI; how it was run: as §1
TK-10 = test: Growth inhibition of human TK10 cells at 10 uM after 48 hrs by coulter counter method; settings: TK-10, 48 h, read-out: GI; how it was run: as §1
M14 = test: Growth inhibition of human M14 cells at 10 uM after 48 hrs by coulter counter method; settings: M14, 48 h, read-out: GI; how it was run: as §1
786-0 = test: Growth inhibition of human 786-0 cells at 10 uM after 48 hrs by coulter counter method; settings: 786-0, 48 h, read-out: GI; how it was run: as §1
NCI-H226 = test: Growth inhibition of human NCI-H226 cells at 10 uM after 48 hrs by coulter counter method; settings: NCI-H226, 48 h, read-out: GI; how it was run: as §1
UO-31 = test: Growth inhibition of human UO31 cells at 10 uM after 48 hrs by coulter counter method; settings: UO-31, 48 h, read-out: GI; how it was run: as §1
UACC-62 = test: Growth inhibition of human UACC62 cells at 10 uM after 48 hrs by coulter counter method; settings: UACC-62, 48 h, read-out: GI; how it was run: as §1
NCI/ADR-RES = test: Growth inhibition of human NCI/ADR-RES cells at 10 uM after 48 hrs by coulter counter method; settings: read-out: GI; how it was run: as §1
OVCAR-8 = test: Growth inhibition of human OVCAR8 cells at 10 uM after 48 hrs by coulter counter method; settings: OVCAR-8, 48 h, read-out: GI; how it was run: as §1
MOLT-4 = test: Growth inhibition of human MOLT4 cells at 10 uM after 48 hrs by coulter counter method; settings: MOLT-4, 48 h, read-out: GI; how it was run: as §1
T47D = test: Growth inhibition of human T47D cells at 10 uM after 48 hrs by coulter counter method; settings: read-out: GI; how it was run: as §1
SR = test: Growth inhibition of human SR cells at 10 uM after 48 hrs by coulter counter method; settings: read-out: GI; how it was run: as §1
HT-29 = test: Growth inhibition of human HT-29 cells at 10 uM after 48 hrs by coulter counter method; settings: HT-29, 48 h, read-out: GI; how it was run: as §1
KM12 = test: Growth inhibition of human KM12 cells at 10 uM after 48 hrs by coulter counter method; settings: KM12, 48 h, read-out: GI; how it was run: as §1
EKVX = test: Growth inhibition of human EKVX cells at 10 uM after 48 hrs by coulter counter method; settings: read-out: GI; how it was run: as §1
CAKI-1 = test: Growth inhibition of human Caki1 cells at 10 uM after 48 hrs by coulter counter method; settings: CAKI-1, 48 h, read-out: GI; how it was run: as §1
MDA-MB-468 = test: Growth inhibition of human MDA-MB-468 cells at 10 uM after 48 hrs by coulter counter method; settings: MDA-MB-468, 48 h, read-out: GI; how it was run: as §1
HCT-15 = test: Growth inhibition of human HCT15 cells at 10 uM after 48 hrs by coulter counter method; settings: HCT-15, 48 h, read-out: GI; how it was run: as §1
SK-MEL-5 = test: Growth inhibition of human SK-MEL-5 cells at 10 uM after 48 hrs by coulter counter method; settings: SK-MEL-5, 48 h, read-out: GI; how it was run: as §1
A549 = test: Growth inhibition of human A549 cells at 10 uM after 48 hrs by coulter counter method; settings: A549, 48 h, read-out: GI; how it was run: as §1
SNB-75 = test: Growth inhibition of human SNB75 cells at 10 uM after 48 hrs by coulter counter method; settings: SNB-75, 48 h, read-out: GI; how it was run: as §1
BT-549 = test: Growth inhibition of human BT549 cells at 10 uM after 48 hrs by coulter counter method; settings: BT-549, 48 h, read-out: GI; how it was run: as §1
RPMI-8226 = test: Growth inhibition of human RPMI8226 cells at 10 uM after 48 hrs by coulter counter method; settings: RPMI-8226, 48 h, read-out: GI; how it was run: as §1
MDA-MB-435 = test: Growth inhibition of human MDA-MB-435 cells at 10 uM after 48 hrs by coulter counter method; settings: MDA-MB-435, 48 h, read-out: GI; how it was run: as §1
MCF7 = test: Growth inhibition of human MCF7 cells at 10 uM after 48 hrs by coulter counter method; settings: MCF7, 48 h, read-out: GI; how it was run: as §1
IGROV-1 = test: Growth inhibition of human IGROV1 cells at 10 uM after 48 hrs by coulter counter method; settings: IGROV-1, 48 h, read-out: GI; how it was run: as §1
HCT-116 = test: Growth inhibition of human HCT116 cells at 10 uM after 48 hrs by coulter counter method; settings: HCT-116, 48 h, read-out: GI; how it was run: as §1
LOX IMVI = test: Growth inhibition of human LOXIMVI cells at 10 uM after 48 hrs by coulter counter method; settings: read-out: GI; how it was run: as §1

O=C1CN2N=C(c3ccc(Cl)cc3)OC2=N1
inhibition of growth at 10 µM (SK-MEL-28): < 10% | inhibition of growth at 10 µM (HL-60(TB)): < 10% | inhibition of growth at 10 µM (CCRF-CEM): < 10% | inhibition of growth at 10 µM (SNB-19): < 10% | inhibition of growth at 10 µM (NCI-H23): < 10% | inhibition of growth at 10 µM (SF-295): < 10% | inhibition of growth at 10 µM (A498): < 10% | inhibition of growth at 10 µM (U-251): < 10% | inhibition of growth at 10 µM (SN12C): < 10% | inhibition of growth at 10 µM (Malme-3M): < 10% | inhibition of growth at 10 µM (NCI-H322M): < 10% | inhibition of growth at 10 µM (PC-3): < 10% | inhibition of growth at 10 µM (ACHN): < 10% | inhibition of growth at 10 µM (NCI-H522): 18.9% | inhibition of growth at 10 µM (SF-268): < 10% | inhibition of growth at 10 µM (SK-MEL-2): < 10% | inhibition of growth at 10 µM (UACC-257): < 10% | inhibition of growth at 10 µM (K562): 17.2% | inhibition of growth at 10 µM (TK-10): < 10% | inhibition of growth at 10 µM (M14): < 10% | inhibition of growth at 10 µM (786-0): < 10% | inhibition of growth at 10 µM (NCI-H226): < 10% | inhibition of growth at 10 µM (UO-31): 26.8% | inhibition of growth at 10 µM (UACC-62): < 10% | inhibition of growth at 10 µM (NCI/ADR-RES): < 10% | inhibition of growth at 10 µM (OVCAR-8): < 10% | inhibition of growth at 10 µM (MOLT-4): < 10% | inhibition of growth at 10 µM (T47D): < 10% | inhibition of growth at 10 µM (SR): < 10% | inhibition of growth at 10 µM (HT-29): < 10% | inhibition of growth at 10 µM (KM12): < 10% | inhibition of growth at 10 µM (EKVX): < 10% | inhibition of growth at 10 µM (CAKI-1): < 10% | inhibition of growth at 10 µM (MDA-MB-468): < 10% | inhibition of growth at 10 µM (HCT-15): < 10% | inhibition of growth at 10 µM (SK-MEL-5): < 10% | inhibition of growth at 10 µM (A549): < 10% | inhibition of growth at 10 µM (SNB-75): < 10% | inhibition of growth at 10 µM (BT-549): < 10% | inhibition of growth at 10 µM (RPMI-8226): < 10% | inhibition of growth at 10 µM (MDA-MB-435): < 10% | inhibition of growth at 10 µM (MCF7): < 10% | inhibition of growth at 10 µM (IGROV-1): < 10% | inhibition of growth at 10 µM (HCT-116): < 10% | inhibition of growth at 10 µM (LOX IMVI): < 10%
